SENP1 inh: blocks the human SENP1 SUMO protease catalytic domain. Q9P0U3. recombinant SENP1 catalytic domain, CyPet-SUMO1-YPet FRET cleavage. inhibition, % at 10 µM. hit rate 0.21% among 360,000. AID 624204;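 active = inhibition at least 30% at 10 µM, raw YFP signal under a set limit, fluorescence ratio 0.5 to 1.5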;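 note: 0% = enzyme with DMSO and 100% = no enzyme wells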
Target sequence (Q9P0U3 419-644 limits assumed): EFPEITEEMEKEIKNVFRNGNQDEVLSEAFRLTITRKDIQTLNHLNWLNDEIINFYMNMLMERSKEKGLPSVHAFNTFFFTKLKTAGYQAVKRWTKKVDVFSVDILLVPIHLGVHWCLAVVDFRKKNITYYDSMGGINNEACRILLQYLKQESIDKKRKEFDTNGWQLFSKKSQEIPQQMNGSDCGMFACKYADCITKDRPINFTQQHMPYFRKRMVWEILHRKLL
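System: Recombinant human SENP1 catalytic domain, His6-tagged | Incubation: Enzyme reaction for 50 min at room temperature, dark | Medium: Tris pH 8 with BME, BSA, NP40 and catalase | Also added: 25 nM SUMO1 FRET substrate | Compound: 10 µM single point, 0.5% DMSO | Measured by: FRET fluorescence in CFP and YFP emission channels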
SENP6 inh: blocks the human protease SENP6 | Q9GZR1 | Recombinant SENP6 catalytic domain, aminoluciferin luminescence | inhibition, % at 10 µM | hit rate 1.8% among 330,000 | AID 2599;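 active = inhibition above about 50% at the single tested dose, limit read from the data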;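 note: plate controls were DMSO wells with enzyme for no effect and DMSO wells lacking enzyme for full effect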
SENP8 block-1: inhibitors of human SENP8 protease. inhibition, % at 20 µM. hit rate 0.64% among 360,000. recombinant SENP8, Nedd8 substrate fluorescence. AID 602440; in the data active = inhibition mostly above about 40%, no sharp cut-off; inactive = mostly below about 27%
SENP7 block: SENP7 protease inhibition; AID 434973; Q9BQF6; inhibition, % at 5 µM; hit rate 1.5% among 330,000; recombinant SENP7, Z-RLRGG-aminoluciferin luminescence, 40 min;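 active = inhibition above about 50% at the single test dose, limit read from the data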;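 note: plate controls were DMSO with enzyme for no effect and no enzyme buffer wells for full effect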
Target sequence (Q9BQF6 706-1050 limits assumed): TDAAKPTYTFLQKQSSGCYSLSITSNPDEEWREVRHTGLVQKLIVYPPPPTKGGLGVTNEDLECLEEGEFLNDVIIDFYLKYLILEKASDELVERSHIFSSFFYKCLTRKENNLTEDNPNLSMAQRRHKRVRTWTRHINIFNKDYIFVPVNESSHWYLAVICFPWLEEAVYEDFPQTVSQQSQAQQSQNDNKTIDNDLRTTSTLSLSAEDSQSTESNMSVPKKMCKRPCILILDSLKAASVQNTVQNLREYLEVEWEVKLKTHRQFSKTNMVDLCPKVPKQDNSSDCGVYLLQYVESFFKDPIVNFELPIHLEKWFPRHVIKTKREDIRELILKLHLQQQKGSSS
SENP8 block-2: SENP8 protease inhibition; Q96LD8; AID 2540; inhibition, % at 10 µM; purified SENP8, Z-RLRGG-aminoluciferin cleavage, luminescence; hit rate 1.2% among 330,000; in the data active = inhibition above about 50%
SENP8 confirm: confirmation of human SENP8 protease inhibitors. shares compounds with SENP7 block. Recombinant SENP8, Z-RLRGG-aminoluciferin luminescence, 60 min. inhibition, % at 12.5 µM. hit rate 40% among 6,200;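 active = mean inhibition across replicates above about 50%, limit read from the data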
SENP6 conf: human SENP6 inhibition, confirmed; shares compounds with SENP7 block; recombinant SENP6, Z-RLRGG-aminoluciferin luminescence; inhibition, % at 12.5 µM; hit rate 58% among 6,200
SENP7 conf: confirmation of human SENP7 protease inhibitors | hit rate 69% among 6,200 | AID 488917 | recombinant SENP7, Z-RLRGG-aminoluciferin luminescence, 40 min | shares compounds with SENP7 block | inhibition, % at 12.5 µM
Casp3 SENP sel: caspase-3 inhibition (SENP selectivity assay); shares compounds with SENP7 block; purified caspase-3, Z-DEVD-aminoluciferin luminescence, 60 min; inhibition, % at 12.5 µM; hit rate 60% among 6,200; AID 488918;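 active = mean inhibition above about 50%, limit read from the data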;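 note: plate controls were enzyme with DMSO for no effect and wells without caspase-3 for full effect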
Luc interf: counter-screen for SENP inhibitors: luminescence interference. inhibition, % at 12.5 µM. hit rate 39% among 6,200. Pre-incubated SENP8/Z-RLRGG-aminoluciferin, luciferase luminescence interference. shares compounds with SENP7 block;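 active = mean inhibition above about 50% when retested at one dose, limit read from the data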;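 note: plate controls were DMSO wells with completed reaction for no effect and substrate without enzyme for full effect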
* hit, by the source's call; x = no result shown. Compounds with a hit are over-represented: about 2.5% of the library has one in this group of screens.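 Rule for the calls, unless noted: active = mean inhibition above about 50% in the one-dose retest (limit read from the data); inactive = the rest.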

SMILES | SENP1 inh | SENP6 inh | SENP8 block-1 | SENP7 block | SENP8 block-2 | SENP8 confirm | SENP6 conf | SENP7 conf | Casp3 SENP sel | Luc interf
Cc1ccc(-c2cnn(-c3ccccc3)c2N)cc1 | 4 | 91* | 12 | 95* | 89* | 93* | 94* | 101* | 95* | 62*
CSc1nc2c(cc1C#N)CCC2 | 0 | -11 | -11 | -2 | 7 | x | x | x | x | x
O=C(Nc1cccnc1)c1cc(-c2ccc(Cl)cc2Cl)on1 | -1 | 15 | 2 | 64* | -4 | 18 | 20 | 17 | 18 | 8
O=C(Nc1ccc(OC(=O)c2ccco2)cc1)c1ccco1 | 1 | 83* | 14 | 86* | 29 | 67* | 62* | 90* | 53* | 80*
Cc1cccc(C(=O)Nc2scc(CC(C)C)c2C(=O)O)c1 | 3 | 26 | -20 | 9 | 19 | x | x | x | x | x
O=c1[nH]c(C(Cl)(Cl)Cl)nc2ccc3ccccc3c12 | -12 | 88* | 7 | -11 | 74* | -24 | 71* | 80* | 60* | 18
CCCCOc1ccc(-c2cc(C(=O)NNC(=S)NCC)c3ccccc3n2)cc1 | 3 | 101* | -269 | 93* | 94* | 98* | 99* | 103* | 98* | 65*
Cc1ccc(NC2=C(NCCO)C(=O)c3ccccc3C2=O)cc1 | -19 | 70* | -44 | 36 | 47 | 34 | 56* | 22 | 16 | 2
O=C(Nc1ccc(NC(=O)c2cc3ccccc3o2)cc1)c1ccco1 | -1 | -14 | -34 | -4 | -8 | x | x | x | x | x
CN(C)c1nc(N)c([N+](=O)[O-])c(N2CCCCCC2)n1 | 0 | -6 | 15 | 0 | 7 | x | x | x | x | x
Oc1ccc(N=Nc2ccc3ccccc3c2)cc1 | 2 | 98* | 30 | 101* | 98* | 99* | 100* | 102* | 98* | 94*
CC1(C)CCN2CCC(C)(C)c3c(O)ccc1c32 | -26 | 24 | -64 | -1 | 20 | x | x | x | x | x
CC(C)n1c(/N=C/c2c[nH]c3ccccc23)nc2ccccc21 | -5 | 1 | 21 | 8 | -10 | x | x | x | x | x
CC(=O)/C=C(\C)Nc1ccc(-c2cnc(-c3ccccc3)o2)cc1 | -65 | 76* | -492 | 72* | 78* | 29 | 28 | 48 | 22 | 45
COc1cccc(/C=N/NC(=O)N/N=C/c2cccc(OC)c2O)c1O | -1 | 50 | -2 | 1 | 50* | -3 | 39 | 65* | 61* | 27
CSc1nc2sc3c(c2c(=O)n1C)CCC3 | 2 | -16 | 19 | 3 | -23 | x | x | x | x | x
Cc1ccc(S(=O)(=O)N2CCOC2CNC(=O)C(=O)NCCCN2CCOCC2)cc1 (stereo not given) | 0 | 0 | 13 | 2 | -11 | x | x | x | x | x
COc1cccc(C(=O)O/N=C(\N)c2ccccn2)c1 | 3 | 97* | 4 | 98* | 95* | 97* | 98* | 102* | 98* | 98*
O=C(Nc1ccc2ccccc2c1)c1cnccn1 | -2 | 65* | -13 | 75* | 42 | 52* | 73* | 92* | 82* | 31
COc1cccc(NC(=O)c2ccc(NC(=O)C(C)C)cc2)c1 | 1 | 73* | 9 | 75* | 55* | 13 | 56* | 85* | 74* | 0
CCOCCCNS(=O)(=O)c1ccccc1 | -1 | -12 | 13 | -1 | -10 | x | x | x | x | x
OC(c1ccc(OCc2ccccc2)cc1)c1nnc(-c2ccccc2)o1 (stereo not given) | 2 | 50* | 14 | 13 | 29 | 31 | 33 | 56* | 18 | 20
CC1=NN(C(N)=S)C(=O)C1N=Nc1ccc(C)c(Br)c1 (stereo not given) | 0 | 95* | 18 | 78* | 93* | 62* | 53* | 43 | 68* | 36
COc1cc(OC)cc(C(=O)Nc2nc3ccc(S(C)(=O)=O)cc3s2)c1 | 0 | 86* | -175 | 98* | 91* | 93* | 96* | 101* | 96* | 92*
COC(=O)[C@@]12C[C@@H](CC(=O)N3CCCC3)C(=O)N(CCc3ccc(OC)c(OC)c3)C1=CCC(C)(C)C2 | 3 | x | 14 | x | x | x | x | x | x | x
SMILES | SENP1 inh | SENP6 inh | SENP8 block-1 | SENP7 block | SENP8 block-2 | SENP8 confirm | SENP6 conf | SENP7 conf | Casp3 SENP sel | Luc interf
O=C(CC(SCc1ccco1)c1ccc(O)cc1)c1cccs1 (stereo not given) | 12 | 89* | -4 | 58* | 88* | 93* | 91* | 95* | 46 | 87*
Cc1ccc(S(=O)(=O)N2CCN(C(=O)COC(=O)c3ccc(Cl)nc3)CC2)c(C)c1 | 1 | -1 | 7 | 14 | -1 | x | x | x | x | x
CC(=O)OCCCNc1cc(Sc2ccc(Cl)cc2)c2nonc2c1[N+](=O)[O-] | -14 | x | 17 | x | x | x | x | x | x | x
O=[N+]([O-])c1ccccc1OCCNCc1ccccc1 | 0 | 20 | 3 | 15 | -2 | x | x | x | x | x
CC[N+](CC)=N/N=C1\C=CC[N+]([O-])=C1 | 0 | x | 10 | x | x | x | x | x | x | x
Cc1ccccc1-c1cccc([C@@H]2C[C@H]3CN(Cc4cccnc4)C(=O)[C@]34CCCN24)c1 | -1 | -11 | -6 | -11 | -3 | x | x | x | x | x
c1cncc(Nc2nc(-c3cccs3)cs2)c1 | -6 | 21 | 11 | 7 | -9 | x | x | x | x | x
Cc1[nH]n(-c2cccc(Cl)c2)c(=O)c1C=NCc1ccco1 | 2 | 52* | 13 | 23 | 23 | -6 | -8 | 16 | 8 | 17
Cc1nc2sc(C(c3ccco3)N3CCC(Cc4ccccc4)CC3)c(O)n2n1 (stereo not given) | -4 | 1 | 4 | 0 | -8 | x | x | x | x | x
Cc1cc(C2=CC(=O)C[C@H](c3ccc(F)cc3)C2)ccc1F | 1 | x | -21 | x | x | x | x | x | x | x
O=C1/C(=C/c2ccccc2[N+](=O)[O-])COc2ccccc21 | 0 | -4 | 5 | -7 | -11 | x | x | x | x | x
O=[N+]([O-])c1ccc(N/N=C/c2cccc(O)c2)cc1 | -18 | 82* | -64 | 53* | 77* | 90* | 89* | 94* | 37 | 86*
CC(=O)Oc1ccc(-c2nc(-c3cccnc3)no2)cc1 | 0 | 96* | 14 | 100* | 98* | 97* | 99* | 103* | 98* | 37
Cc1cc(Cl)cc2sc(NC(=O)c3ccco3)nc12 | -1 | 40 | -170 | 21 | -4 | x | x | x | x | x
